Reference: ChEMBL document CHEMBL5712888, “Pharmacological targeting of the Wdr5-MLL interaction in C/EBPα N-terminal leukemia” (Nat Chem Biol, 2015)
The source made the active and inactive calls. The calls are words filed in the database; no cut-off is given here.

Columns and labels:
Hepatocyte [1] = experiment: Antiproliferative activity against mouse primary fetal liver cells expressing C/EBP-alpha p30 assessed as reduction in cell viability after 72 hrs by cell TiterGlo luminescent cell viability assay; format: functional, cell-based
K562 = experiment: Antiproliferative activity against human K562 cells assessed as reduction in cell viability after 72 hrs by cell TiterGlo luminescent cell viability assay; format: functional, cell-based
[2] = target: T1, Alpha-1A adrenergic receptor (Rattus norvegicus) (UniProt P43140); experiment: Displacement of [3H]prazosin from rat […] brain alpha1 adrenergic receptor assessed as remaining activity at 1 uM after 60 mins by scintillation counting method relative to control; format: tissue-based
T1 sequence (whole entry): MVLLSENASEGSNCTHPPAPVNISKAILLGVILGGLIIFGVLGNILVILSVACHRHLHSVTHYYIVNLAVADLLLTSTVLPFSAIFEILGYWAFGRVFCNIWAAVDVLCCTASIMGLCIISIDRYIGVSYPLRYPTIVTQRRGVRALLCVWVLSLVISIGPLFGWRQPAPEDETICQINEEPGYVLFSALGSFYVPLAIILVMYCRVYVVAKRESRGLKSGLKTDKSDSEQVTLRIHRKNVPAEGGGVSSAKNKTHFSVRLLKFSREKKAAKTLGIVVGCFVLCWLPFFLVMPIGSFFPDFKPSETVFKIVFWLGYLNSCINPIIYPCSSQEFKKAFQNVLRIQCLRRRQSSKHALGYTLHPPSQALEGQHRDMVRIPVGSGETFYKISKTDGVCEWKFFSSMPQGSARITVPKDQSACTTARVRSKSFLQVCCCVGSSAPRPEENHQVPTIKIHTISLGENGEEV

Hepatocyte [3] = experiment: Induction of myeloid differentiation in mouse primary fetal liver cells expressing C/EBP-alpha p30 assessed as upregulation of Lcn2 mRNA expression at 20 uM after 3 to 6 days by qRT-PCR analysis; format: functional, cell-based; conditions: time 3-6 day
Procedure, shortened: (§1)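 Cebpap30/p30 cells in culture with 20 μM compound for the indicated periods. Total RNA (300 ng) reverse transcribed with oligo(dT); SYBR qPCR, quantified by 2−ddCt method; mean ± SD of triplicate experiments, t-test.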

[4] = target: CDK9/cyclin T1 (Homo sapiens) (UniProt O60563+P50750); experiment: Inhibition of CDK9/CycT1 (unknown origin) assessed as remaining activity at 1 uM relative to control; format: protein-complex assay
Hepatocyte [5] = experiment: Induction of progenitor morphology loss in mouse primary fetal liver cells expressing C/EBP-alpha p30 at 20 uM after 6 days by Cytospin stainig based microscopic analysis; format: functional, cell-based; conditions: time 6.0 day
Procedure, shortened: (§2)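 Cebpap30/p30 cells left untreated or given 20 μM compound for 6 days. Fc receptors blocked with anti-CD16/CD32, then Mac-1 and Gr-1 staining by flow cytometry, with Mac-1/Gr-1 double-positive cells counted at the indicated time points. Cytospins stained with Kwik-Diff for microscopic morphology.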

Hepatocyte [6] = experiment: Induction of myeloid differentiation in mouse primary fetal liver cells expressing C/EBP-alpha p30 assessed as upregulation of Lyz2 mRNA expression at 20 uM after 3 to 6 days by qRT-PCR analysis; format: functional, cell-based; conditions: time 3-6 day; procedure, shortened: as §1
Hepatocyte [7] = experiment: Induction of myeloid differentiation in mouse primary fetal liver cells expressing C/EBP-alpha p30 assessed as upregulation of Lilrb3 mRNA expression at 20 uM after 3 to 6 days by qRT-PCR analysis; format: functional, cell-based; conditions: time 3-6 day; procedure, shortened: as §1
Hepatocyte [8] = experiment: Induction of myeloid differentiation in mouse primary fetal liver cells expressing C/EBP-alpha p30 assessed as upregulation of Ccl9 mRNA expression at 20 uM after 3 to 6 days by qRT-PCR analysis; format: functional, cell-based; conditions: time 3-6 day; procedure, shortened: as §1
[9] = Toxicity in mouse bone marrow cells assessed as reduction in colony formation at 2.5 to 20 uM after 7 day by CFU assay; format: cell-based; conditions: bone marrow cell, 168 h, dose 2.5-20 µM
Hepatocyte [10] = experiment: Induction of myeloid differentiation in mouse primary fetal liver cells expressing C/EBP-alpha p30 assessed as upregulation of Mac-1/Gr-1 double positive cells at 20 uM after 6 days by flow cytometry analysis; format: functional, cell-based; conditions: time 6.0 day; procedure, shortened: as §2
[11] = target: Kappa-type opioid receptor (Homo sapiens) (UniProt P41145); experiment: Displacement of [3H]U69593 from human kappa receptor assessed as remaining activity at 1 uM after 60 mins by scintillation counting analysis relative to control
Chain of Kappa-type opioid receptor (Homo sapiens) (P41145 whole entry): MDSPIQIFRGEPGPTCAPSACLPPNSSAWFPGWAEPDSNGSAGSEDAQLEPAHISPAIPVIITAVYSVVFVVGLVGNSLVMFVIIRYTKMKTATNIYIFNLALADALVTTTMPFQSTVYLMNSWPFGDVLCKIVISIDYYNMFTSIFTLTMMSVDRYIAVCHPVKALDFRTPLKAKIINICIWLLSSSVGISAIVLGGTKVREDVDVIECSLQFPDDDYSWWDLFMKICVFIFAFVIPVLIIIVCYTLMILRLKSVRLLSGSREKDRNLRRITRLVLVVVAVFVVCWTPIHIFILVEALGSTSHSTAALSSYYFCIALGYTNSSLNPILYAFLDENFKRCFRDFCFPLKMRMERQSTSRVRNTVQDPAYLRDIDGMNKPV

Hepatocyte [12] = experiment: Inhibition of colony formation in mouse primary fetal liver cells expressing C/EBP-alpha p30 at 5 to 20 uM after 7 day by colony formation assay; format: functional, cell-based; conditions: dose 5-20 µM
Procedure, shortened: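 Primary Cebpap30/p30 fetal liver cells, maintained in DMEM/10% FCS with SCF, IL-6 and IL-3, plated at 1×10^4 cells in complete methylcellulose (M3434) with compound at the indicated concentrations; colonies scored 7 days later and normalized to DMSO for each genotype; mean ± SD of triplicate experiments.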

[13] = target: Cyclin-dependent kinase 4/cyclin D1 (Homo sapiens) (UniProt P11802+P24385); experiment: Inhibition of CDK4/cycD1 (unknown origin) assessed as remaining activity at 1 uM relative to control; format: protein-complex assay
Hepatocyte [14] = experiment: Induction of myeloid differentiation in mouse primary fetal liver cells expressing C/EBP-alpha p30 assessed as upregulation of C3ar1 mRNA expression at 20 uM after 3 to 6 days by qRT-PCR analysis; format: functional, cell-based; conditions: time 3-6 day; procedure, shortened: as §1
[15] = target: Cyclin-dependent kinase 5/CDK5 activator 1 (Homo sapiens) (UniProt Q00535+Q15078); experiment: Inhibition of CDK5/p35 (unknown origin) assessed as remaining activity at 1 uM relative to control; format: protein-complex assay
Chain of Cyclin-dependent kinase 5/CDK5 activator 1 (Homo sapiens) (Q00535 whole entry): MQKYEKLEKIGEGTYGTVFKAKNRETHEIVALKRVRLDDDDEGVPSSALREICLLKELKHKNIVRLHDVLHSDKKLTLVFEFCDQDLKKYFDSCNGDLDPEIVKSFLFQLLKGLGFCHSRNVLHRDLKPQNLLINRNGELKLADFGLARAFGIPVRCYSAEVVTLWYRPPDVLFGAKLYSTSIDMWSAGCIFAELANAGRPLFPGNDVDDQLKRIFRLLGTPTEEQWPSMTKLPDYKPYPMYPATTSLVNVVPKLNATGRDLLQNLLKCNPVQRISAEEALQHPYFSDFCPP
Chain of Cyclin-dependent kinase 5/CDK5 activator 1 (Homo sapiens) (Q15078 99-307 partner limits assumed): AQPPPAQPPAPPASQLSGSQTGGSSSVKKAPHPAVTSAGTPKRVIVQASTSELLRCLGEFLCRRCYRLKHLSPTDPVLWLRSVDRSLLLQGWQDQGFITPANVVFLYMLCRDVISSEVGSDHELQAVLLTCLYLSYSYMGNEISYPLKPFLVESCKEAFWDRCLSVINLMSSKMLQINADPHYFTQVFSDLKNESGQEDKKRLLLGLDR

Homo sapiens = organism: Homo sapiens; experiment: Binding affinity against WDR5 S91K mutant (unknown origin) at 50 uM by differential scanning fluorimetry
Procedure, shortened: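 Thermal shift of purified recombinant S91K-mutant WDR5 measured by differential scanning fluorimetry, with test compound at 50 μM run alongside a DMSO vehicle control.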

[16] = Antiproliferative activity against human acute myeloid leukemic cells harboring N-terminal CEBPA mutation assessed as vaibility at 5 uM after 72 hrs by cell titer glo luminescent cell viability assay relative to control; format: functional, Leukemia cell
Procedure, shortened: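 20,000 viable proliferating cells per well in triplicate, exposed to 5 μM compound or 0.05% DMSO for 72 h (3 days); CellTiter-Glo luminescence, normalized to DMSO for each patient sample; mean ± SD.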

Structure (SMILES)	Activity (Hepatocyte [1])	Activity (K562)	Activity [2] [%]	Activity (Hepatocyte [3])	Activity [4] [%]	Activity (Hepatocyte [5])	Activity (Hepatocyte [6])	Activity (Hepatocyte [7])	Activity (Hepatocyte [8])	Activity [9]	Activity (Hepatocyte [10])	Activity [11] [%]	inhibition (Hepatocyte [12])	Activity [13] [%]	Activity (Hepatocyte [14])	Activity [15] [%]	Activity (Homo sapiens)	Activity [16] [%]
O=C(Nc1cc(-c2cccc(CN3CCOCC3)c2)ccc1N1CCOCC1)c1c[nH]c(=O)cc1C(F)(F)F	inactive	inactive	–	–	–	–	–	–	–	–	–	–	–	–	–	–	–	–
CN1CCN(c2ccc(-c3cccc(CN4CCOCC4)c3)cc2NC(=O)c2c[nH]c(=O)cc2C(F)(F)F)CC1	–	–	99	Active	98	Active	Active	Active	Active	Non-Toxic	Active	102	Active	102	Active	102	inactive	53
